KCNK9 inh – KCNK9 potassium channel inhibitors, primary screen, HEK293 cells, thallium flux; AID 488922, 2010; FluxOR thallium flux fluorescence; hits give low values; Potassium channel subfamily K member 9 (Homo sapiens), Q9NPC2; B-score at 10 µM; hit rate 1.2% among 310,000;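 active = ratio B-score over 3 SD below the library mean, with starting fluorescence within 5 SD of its mean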;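 note: negative B-score means less thallium flux so channel inhibition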
Target sequence (Q9NPC2 whole entry, looked up): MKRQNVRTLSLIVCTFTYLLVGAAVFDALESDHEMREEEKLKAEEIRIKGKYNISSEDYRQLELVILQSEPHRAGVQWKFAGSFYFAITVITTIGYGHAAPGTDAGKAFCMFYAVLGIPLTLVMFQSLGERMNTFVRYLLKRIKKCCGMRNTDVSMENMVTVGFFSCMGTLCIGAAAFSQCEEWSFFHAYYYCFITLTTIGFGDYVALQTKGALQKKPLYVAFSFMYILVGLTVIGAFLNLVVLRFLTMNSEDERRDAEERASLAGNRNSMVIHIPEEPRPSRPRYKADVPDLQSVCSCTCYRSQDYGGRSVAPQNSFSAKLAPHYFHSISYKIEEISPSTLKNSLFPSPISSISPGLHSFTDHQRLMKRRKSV
KCNK3 block – human KCNK3 channel inhibitors, primary screen, CHO cells, FluxOR thallium flux, B-score; hit rate 0.84% among 340,000; B-score at 10 µM; AID 602410, 2012; FluxOR fluorescence; hits give low values;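 active = B-score under library mean minus 4 SD, starting fluorescence ratio at most library mean plus 5 SD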;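 note: more negative B-score means stronger inhibition of thallium flux through KCNK3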
Target sequence (O14649 whole entry, looked up): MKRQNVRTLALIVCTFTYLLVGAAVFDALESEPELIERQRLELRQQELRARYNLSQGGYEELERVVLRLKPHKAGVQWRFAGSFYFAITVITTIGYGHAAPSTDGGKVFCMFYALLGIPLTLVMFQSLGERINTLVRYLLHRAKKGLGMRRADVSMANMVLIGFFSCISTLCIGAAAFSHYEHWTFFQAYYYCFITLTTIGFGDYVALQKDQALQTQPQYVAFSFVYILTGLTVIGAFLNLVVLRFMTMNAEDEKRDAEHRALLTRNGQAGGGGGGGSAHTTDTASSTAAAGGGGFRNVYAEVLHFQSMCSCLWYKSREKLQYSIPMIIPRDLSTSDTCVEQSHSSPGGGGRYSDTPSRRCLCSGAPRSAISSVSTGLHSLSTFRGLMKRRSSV
KCNQ1 act – potentiators or activators of KCNQ1 channel, primary screen, cell-based, thallium flux, high-throughput; B-score at 10 µM; AID 2648, 2010; CHO-K1 KCNQ1, thallium flux FluxOR fluorescence; hits give high values; Potassium voltage-gated channel subfamily KQT member 1 (Homo sapiens), P51787; hit rate 0.35% among 310,000;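 active = fluorescence ratio B-score, a plate-corrected score, at least three library SD, with initial intensity B-score within 5 SD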
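assay system = CHO-K1 cells stably expressing KCNQ1 | medium = assay buffer, equal DMSO in all wells | timing = 37 °C overnight plating, 90-min dark dye load, 20-min compound pretreatment | measured by = kinetic FluxOR thallium fluorescence, 10-s 1-Hz baseline, 110-s post-stimulus read | measure = fluorescence change relative to baseline, converted to B score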
hERG rescue – hERG rescue from dofetilide block, primary screen, cell-based, CHO-hERG, FluxOR thallium flux, dofetilide IC70. dofetilide IC70 present. AID 1511, 2009. Voltage-gated inwardly rectifying potassium channel KCNH2 (Homo sapiens), Q12809. activation (rescue from dofetilide block), less the hit threshold, % at 10 µM. hit rate 0.51% among 310,000;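 active = activation above the mean of controls blocked by dofetilide plus 5 SD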;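 note: thallium influx through hERG after potassium depolarization seen as dye fluorescence rise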
KCNQ1 block – inhibitors of human KCNQ1 channel, primary screen, cell-based, thallium flux, high-throughput | Potassium voltage-gated channel subfamily KQT member 1 (Homo sapiens), P51787 | B-score at 10 µM | AID 2642, 2010 | CHO-K1 KCNQ1, FluxOR thallium flux fluorescence; hits give high values | hit rate 1.3% among 310,000;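 active = compounds whose thallium flux B-score, printed positive for inhibition, exceeds three library SD while starting fluorescence stays within three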;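 note: channel opened by potassium depolarization with thallium stimulus after 20 min compound exposure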
KCNQ1 inh valid – KCNQ1 potassium channel inhibitors, confirmation, cell-based, Tl flux, duplicate; shares compounds with KCNQ1 block; KCNQ1 cell line, FluxOR thallium flux fluorescence; inhibition, % at 10 µM; hit rate 93% among 1,600; AID 588353, 2011;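 active = primary screen active, with duplicate mean exceeding buffer control mean plus 3 SD of buffer wells, cut at about 28% in these data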
CHO KCNQ1 ctr – thallium flux effects in parental CHO cells, counter-screen for KCNQ1 inhibitor project, cell-based, Tl flux; hit rate 21% among 1,600; shares compounds with KCNQ1 block; fluorescence ratio (Tl flux) at 10 µM; parental CHO-K1, FluxOR thallium flux fluorescence ratio; hits give low values; zero means no signal rise above baseline;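 active = mean of duplicate thallium-flux fluorescence ratios in parental host cells more than 5 SD below the buffer control mean, cut at about 0.38 in these data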;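 note: ratio is peak minus minimum fluorescence divided by baseline fluorescence; actives read low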
KCNQ1 ephys val – KCNQ1 channel inhibitors, confirmation, orthogonal assay, cell-based, automated electrophysiology; shares compounds with KCNQ1 block; KCNQ1-CHO cells, automated patch clamp current; calls only at 10 µM; hit rate 20% among 490; AID 624120, 2012;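 active = KCNQ1 current drop exceeding 3 SD of negative control wells, seen in both duplicate runs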;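 note: steady state current during a 2 s step from -80 to +40 mV; negative values mean current inhibition and positive values mean potentiation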
KCNQ2 spec – KCNQ2 channel inhibition, selectivity assay for KCNQ1 inhibitor project, cell-based; inhibition, % at 10 µM; hit rate 71% among 1,600; AID 651746, 2012; KCNQ2 cells, FluxOR thallium flux fluorescence; shares compounds with KCNQ1 block;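 active = mean percent inhibition of the KCNQ2 thallium signal more than 5 SD above the buffer-only control wells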;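 note: KCNQ2 expressed in CHO cells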
KCNQ1 KCNE1 spec – KCNQ1/KCNE1 channel inhibition, selectivity assay for KCNQ1 inhibitor project, CHO-K1 cells, thallium flux, FluxOR | shares compounds with KCNQ1 block | FluxOR thallium flux fluorescence | inhibition, % at 10 µM | hit rate 77% among 1,600 | AID 652147, 2013;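 active = mean percent inhibition of duplicate wells above the buffer-only control mean plus 3 SD of those controls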
KCNK9 inh conf – KCNK9 potassium channel inhibitors, confirmation, HEK293 cells, thallium flux, duplicate | shares compounds with KCNK9 inh | FluxOR thallium flux fluorescence | inhibition, % at 10 µM | hit rate 43% among 4,900 | AID 492992, 2010;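 active = thallium signal inhibited by more than 5 SD of the compound-free buffer control wells, on both duplicate plates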
Kir21 sel – mouse Kir2.1 channel inhibition, confirmation, selectivity assay for KCNK9 modulator project, cell-based, HEK293, thallium flux | shares compounds with KCNK9 inh | Kir2.1 cells, FluxOR thallium flux fluorescence | inhibition, % at 10 µM | hit rate 4% among 4,900;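 active = thallium signal drop more than 5 SD beyond the mean of the no-compound control wells, seen in both duplicate plates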;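 note: signal is fluorescence rise after thallium addition divided by baseline fluorescence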
KCNK9 uninduced – thallium flux in non-induced HEK293 cells, confirmation, counter-screen for KCNK9 inhibitor project, cell-based, second counter screen, non-induced KCNK9-HEK293. shares compounds with KCNK9 inh. inhibition, % at 10 µM. FluxOR thallium flux. hit rate 40% among 4,900;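 active = thallium signal drop beyond 5 SD of the untreated control mean, on both duplicate plates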
Large screens that a line does not name were inactive (follow-up assays come after a bar, where shown). In the library only some 3.1% were active in any assay of this set; here they are far more common.

O=C(O)c1ccc(N=N/C(=N\Nc2ccc(C(=O)O)cc2)c2ccccc2)cc1	none
O=C(N/N=C/c1ccccc1)NC1CCCCC1	none
O=C(Nc1cccc(Cl)c1)Nc1nccs1	KCNQ1 block 7 | KCNQ1 inh valid 69.5 | CHO KCNQ1 ctr inactive | KCNQ2 spec inactive | KCNQ1 KCNE1 spec 41.5%
CCN1CCN(CCNC(=O)c2ccc3nc(-c4cccc(C)c4)c(-c4cccc(C)c4)nc3c2)CC1	KCNQ1 block 8 | KCNQ1 inh valid 76.0 | CHO KCNQ1 ctr 0.315 | KCNQ2 spec 91.3% | KCNQ1 KCNE1 spec 162.5%
COc1cccc(CNC(=O)c2cc(S(=O)(=O)N3CCOCC3)ccc2N2CCCC2)c1	none (no result: KCNK9 inh, KCNQ1 act, hERG rescue, KCNQ1 block)
COc1ccc(C(=O)NCCCn2nc(C)cc2C)cc1S(=O)(=O)N1CCOCC1	none (no result: KCNK9 inh, KCNQ1 act, hERG rescue, KCNQ1 block)
COc1ccc(OC)c(NC(=O)CSc2nncc(=O)n2N)c1	none
Fc1ccc(NC(=S)NCc2cccs2)cc1	KCNQ1 block 6 | KCNQ1 inh valid inactive | CHO KCNQ1 ctr inactive | KCNQ2 spec inactive | KCNQ1 KCNE1 spec 47.5%
COc1ccccc1N1CCN(/N=C/c2cc([N+](=O)[O-])ccc2Cl)CC1	none
O=C(Cc1cccc(NC(=O)C2CCN(C(=O)C3CCCC3)CC2)c1)Nc1cccc(C(=O)N2CCOCC2)c1	none (no result: KCNK9 inh, KCNQ1 act, hERG rescue, KCNQ1 block)
O=C(COc1cccc(C(F)(F)F)c1)Nc1ccc(S(=O)(=O)N2CCCCC2)cc1	KCNQ1 block 8 | KCNQ1 inh valid 107.0 | CHO KCNQ1 ctr inactive | KCNQ1 ephys val inactive | KCNQ2 spec 98.7% | KCNQ1 KCNE1 spec 67.0%
CC1CCN(C(=O)c2cc3nc(-c4ccccc4)cc(-c4ccccc4)n3n2)CC1	KCNQ1 block 6 | KCNQ1 inh valid 112.5 | CHO KCNQ1 ctr inactive | KCNQ1 ephys val inactive | KCNQ2 spec 107.7% | KCNQ1 KCNE1 spec 182.5%
O=C(Nc1nc2ccccc2[nH]1)c1ccc(Cl)c(S(=O)(=O)N2CCCC2)c1	KCNQ1 block 11 | KCNQ1 inh valid inactive | CHO KCNQ1 ctr inactive | KCNQ2 spec inactive | KCNQ1 KCNE1 spec 35.5%
CC[C@@]1(O)C(=O)OCc2c1cc1n(c2=O)Cc2cc3c(CN(C)C)c(O)ccc3nc2-1	KCNQ1 block 32 | KCNQ1 inh valid active | CHO KCNQ1 ctr 0.017 | KCNQ2 spec inactive | KCNQ1 KCNE1 spec inactive
Cc1ccc(CN=C(Nc2ccccc2)NC2CCCCC2)cc1	KCNQ1 block 9 | KCNQ1 inh valid 67.5 | CHO KCNQ1 ctr inactive | KCNQ2 spec inactive | KCNQ1 KCNE1 spec 41.0%
O=C1C(Cl)=C(Nc2ccccc2)C(=O)c2ccccc21	none
CCOC(=O)CCSc1nc2c(c(C(F)(F)F)c1C#N)CCC2	none | KCNK9 inh conf inactive | Kir21 sel inactive | KCNK9 uninduced inactive
CCCCC(CCc1ccccn1)C(=O)c1ccccc1 (configuration not stated)	none (no result: KCNK9 inh, KCNQ1 act, hERG rescue, KCNQ1 block)
ClCc1nc2ccccc2n1Cc1ccccc1	KCNQ1 block 7 | KCNQ1 inh valid inactive | CHO KCNQ1 ctr inactive | KCNQ2 spec 83.7% | KCNQ1 KCNE1 spec inactive
CCOc1ccc2noc3c2c1C(=O)c1ccccc1-3	KCNQ1 block 32 | KCNQ1 inh valid active | CHO KCNQ1 ctr 0.018 | KCNQ2 spec inactive | KCNQ1 KCNE1 spec inactive
Cc1cc2c(cc1C)NC(c1c(C)n(C)n(-c3ccccc3)c1=O)C1=C(CC(C)(C)CC1=O)N2 (configuration not stated)	KCNQ1 block 15 | KCNQ1 inh valid inactive | CHO KCNQ1 ctr inactive | KCNQ2 spec inactive | KCNQ1 KCNE1 spec inactive
CCOC(=O)c1cn[nH]c1NC(=S)Nc1ccc(Cl)cc1	KCNQ1 block 13 | KCNQ1 inh valid 77.5 | CHO KCNQ1 ctr inactive | KCNQ2 spec 75.7% | KCNQ1 KCNE1 spec 54.0%
CCCCn1c(/N=C/c2ccc(N(C)C)cc2)nc2ccccc21	KCNK9 inh -12.1, KCNK3 block -11.3, KCNQ1 block 11 | KCNQ1 inh valid 170.5 | CHO KCNQ1 ctr 0.302 | KCNQ2 spec 135.0% | KCNQ1 KCNE1 spec 94.0% | KCNK9 inh conf 29.5% | Kir21 sel inactive | KCNK9 uninduced 55.0%
COc1ccc2c(c1)c(CC(=O)Nc1ccc(C(C)=O)cc1)c(C)n2C(=O)c1ccc(Cl)cc1	none
CCCCC(=O)O[C@H]1CC[C@H]2[C@@H]3CCc4cc(O)ccc4[C@H]3CC[C@]12C	KCNQ1 block 6 | KCNQ1 inh valid 72.0 | CHO KCNQ1 ctr inactive | KCNQ2 spec 63.3% | KCNQ1 KCNE1 spec 100.0%
Cc1ccccc1Cc1c(C)nc2c(C(=O)NCc3ccc4c(c3)OCO4)cnn2c1C	none
O=C(Nc1nc(-c2ccccc2)c(C(=O)c2ccccc2)s1)c1ccc(S(=O)(=O)N2CCCCC2)cc1	KCNQ1 block 8 | KCNQ1 inh valid 83 | CHO KCNQ1 ctr inactive | KCNQ2 spec inactive | KCNQ1 KCNE1 spec 112%

Bioassay records: PubChem BioAssay, Johns Hopkins Ion Channel Center
